Results gathered from unrelated publications.
Protocols differ between the studies behind these lines.
Observed: metabolic stability
Species: human

Cc1cc([C@H]2C[C@H]3[C@@H](CF)SC(N)=N[C@@]3(c3ccc(F)cc3F)CO2)on1
scaled CLint (liver microsomes): < 8 mL/min/kg

Cc1ccc(F)c2cc(C(=O)N[C@@H]3CCC[C@H](c4ccncc4)C3)[nH]c12
scaled CLint (hepatocytes; 0.5 µM, 2 h): 32.3 mL/min/kg

O=C1c2ccc(COc3ccccc3)nc2CCN1c1ccc(F)cc1
scaled CLint (liver microsomes): 18 mL/min/kg

Cn1cc([C@H]2C[C@H]3CSC(N)=N[C@@]3(c3ccc(F)cc3F)CO2)cn1
scaled CLint (liver microsomes): 9.1 mL/min/kg

O=C(c1ccc(F)cc1)C1CCN(CCn2c(=O)[nH]c3ccccc3c2=O)CC1
scaled CLint (liver microsomes): 44.8 mL/min/kg

O=C1NCCc2nc(OCc3cccc(F)c3)ccc21
scaled CLint (liver microsomes): 25 mL/min/kg

COc1ccc2nc3cc(Cl)ccc3c(Nc3cc(CN4CCCC4)c(O)c(CN4CCCC4)c3)c2n1
scaled CLint (hepatocytes; 1 µM): 3.8 mL/min/kg

Nc1nc(-c2ccc(NC(=O)Nc3cc(Br)cc(Br)c3)cc2)c[nH]1
scaled CLint (liver microsomes; 5 µM, pH 7.4): < 10.4 mL/min/kg

CC(C)(C)n1cc2c(n1)C(O)C(C)(C)C1(CCN(C(=O)c3ccc4[nH]ncc4c3)CC1)O2 (centres unmarked)
scaled CLint (liver microsomes): 17 mL/min/kg

O=C1c2ccc(OCc3cccc(F)c3)nc2CCN1c1ccc(F)cn1
scaled CLint (liver microsomes): 18 mL/min/kg

Nc1nc(-c2ccc(NC(=O)c3ccc(Cl)c(Cl)c3)cc2F)c[nH]1
scaled CLint (liver microsomes; 5 µM, 1 h, pH 7.4): 10.9 mL/min/kg

O=C(Nc1ccc(N2C(=O)c3cccc(Cl)c3C2=O)c(Cl)c1)c1ncccc1Cl
scaled CLint (liver microsomes; 1 µM, pH 7.4): 17.2 mL/min/kg

Cc1coc([C@H]2C[C@H]3CSC(N)=N[C@@]3(c3ccc(F)cc3F)CO2)n1
scaled CLint (liver microsomes): 69.6 mL/min/kg

CC(=O)N(C)C1CCN(c2cc(F)cc(NC(=O)c3cc4c(F)ccc(C)c4[nH]3)c2)C1 (centres unmarked)
scaled CLint (hepatocytes; 0.5 µM, 2 h): 64 mL/min/kg

Nc1nc(-c2ccc(NC(=O)Nc3ccc(-c4c[nH]c(N)n4)c(F)c3)cc2F)c[nH]1
scaled CLint (liver microsomes; 5 µM, pH 7.4): < 20.8 mL/min/kg

Cc1coc([C@H]2C[C@H]3[C@@H](C)SC(N)=N[C@@]3(c3ccc(F)cc3F)CO2)n1
scaled CLint (liver microsomes): < 8 mL/min/kg

CC(F)(F)CN1Cc2cc(C(F)(F)F)ncc2C2=CN=C(NCc3c(F)ccc4c3CCO4)N3C=NC(C1=O)C23 (centres unmarked)
scaled CLint (liver microsomes; 100 µM, 30 min): 9.9 mL/min/kg

Cc1nc2ccc(C(=O)N3CCC4(CC3)Cc3cnn(C(C)C)c3C(O)C4)cc2[nH]1 (centres unmarked)
scaled CLint (liver microsomes): < 8 mL/min/kg

Cc1coc([C@H]2C[C@H]3[C@@H](CF)SC(N)=N[C@@]3(c3ccc(F)cc3F)CO2)n1
scaled CLint (liver microsomes): 27.8 mL/min/kg

CC(=O)Nc1cc(Nc2cc(NC3CC3)n3ncc(C#N)c3n2)ccc1N(C)C[C@@H]1CCCN1
scaled CLint (hepatocytes; 1 µM, serum-free): 0.8 mL/min/kg
